Laboratory results taken from ChEMBL document CHEMBL4251676, “Precursor-Directed Biosynthesis of Phenylbenzoisoquinolindione Alkaloids and the Discovery of a Phenylphenalenone-Based Plant Defense Mechanism” (J Nat Prod, 2018).
The source made the active and inactive calls. The calls are words filed in the database; no cut-off is given here.

Legend:
Assay type in all cases: functional, organism-based
Staphylococcus aureus = assay: Antimicrobial activity against methicillin-resistant Staphylococcus aureus isolate 134/93 after 18 hrs
[1] = system: Sporobolomyces salmonicolor; assay: Antimicrobial activity against Sporidiobolus salmonicolor isolate 549 after 18 hrs
Summary of the method: (§1)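 Ciprofloxacin and amphotericin B were run alongside as reference antimicrobials.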

Escherichia coli = assay: Antimicrobial activity against Escherichia coli isolate 458 after 18 hrs; summary of the method: as §1

Compound | Activity (Staphylococcus aureus) | Activity [1] | Activity (Escherichia coli)
O=C1C(O)=Cc2coc(=O)c3ccc(-c4ccccc4)c1c23 | Active | – | –
O=C1C(O)=Cc2cn(CCCC[C@@H](C(=O)O)n3cc4c5c(c(-c6ccccc6)ccc5c3=O)C(=O)C(O)=C4)c(=O)c3ccc(-c4ccccc4)c1c23 | inactive | inactive | inactive
O=C1OC(O)c2cc(O)c(O)c3c(-c4ccccc4)ccc1c23 (configuration not stated) | Active | – | –
COc1cc2c3c(ccc(-c4ccccc4)c3c1O)C(=O)OC2OC (configuration not stated) | Active | – | –
COC1OC(=O)c2ccc(-c3ccccc3)c3c(O)c(O)cc1c23 (configuration not stated) | Active | – | –
O=C1C(O)=Cc2c3n(c(=O)c4ccc(-c5ccccc5)c1c24)[C@H](C(=O)O)CS3 | inactive | inactive | inactive
C[C@@H]1[C@H](O)[C@@H](C)/C=C/C=C/C=C/C=C/C=C/C=C/C=C/[C@H](O[C@@H]2O[C@H](C)[C@@H](O)[C@H](N)[C@@H]2O)C[C@@H]2O[C@](O)(C[C@@H](O)C[C@@H](O)[C@H](O)CC[C@@H](O)C[C@@H](O)CC(=O)O[C@H]1C)C[C@H](O)[C@H]2C(=O)O | – | Active | Active
O=C(O)c1cn(C2CC2)c2cc(N3CCNCC3)c(F)cc2c1=O | – | Active | Active
CC(C)C[C@H](C(=O)O)n1cc2c3c(c(-c4ccccc4)ccc3c1=O)C(=O)C(O)=C2 | inactive | inactive | inactive
O=C1C(O)=Cc2cn([C@H](Cc3ccccc3)C(=O)O)c(=O)c3ccc(-c4ccccc4)c1c23 | inactive | inactive | inactive
COC1=Cc2cn([C@@H](Cc3c[nH]c4ccccc34)C(=O)O)c(=O)c3ccc(-c4ccccc4)c(c23)C1=O | inactive | inactive | inactive
COc1cc2c3c(ccc(-c4ccccc4)c3c1O[C@@H]1O[C@H](COC(=O)CC(=O)O)[C@@H](O)[C@H](O)[C@H]1O)C(=O)OC2 | – | Active | Active
CC(C)C[C@@H](C(=O)O)n1cc2c3c(c(-c4ccccc4)ccc3c1=O)C(=O)C(O)=C2 | inactive | inactive | inactive
COC1=Cc2cn([C@@H](Cc3ccc(O)cc3)C(=O)O)c(=O)c3ccc(-c4ccccc4)c(c23)C1=O | inactive | inactive | inactive
COC1=Cc2cn([C@H](CC(C)C)C(=O)O)c(=O)c3ccc(-c4ccccc4)c(c23)C1=O | inactive | inactive | inactive
O=C1OC(C(=O)O)c2cc(O)c(O)c3c(-c4ccccc4)ccc1c23 (configuration not stated) | – | Active | Active
O=C1OC(C(=O)O)c2cc(O)c(O[C@@H]3O[C@H](CO)[C@@H](O)[C@H](O)[C@H]3O)c3c(-c4ccccc4)ccc1c23 (some centres not stated) | – | Active | Active
O=C1C(O)=Cc2cn(CCO)c(=O)c3ccc(-c4ccccc4)c1c23 | inactive | inactive | inactive
COC1=Cc2cn([C@@H](Cc3ccccc3)C(=O)O)c(=O)c3ccc(-c4ccccc4)c(c23)C1=O | inactive | inactive | inactive
O=C1C(O)=Cc2cn([C@@H](Cc3ccccc3)C(=O)O)c(=O)c3ccc(-c4ccccc4)c1c23 | inactive | inactive | inactive
COC1=Cc2cn([C@H](Cc3ccccc3)C(=O)O)c(=O)c3ccc(-c4ccccc4)c(c23)C1=O | inactive | inactive | inactive
CSCC[C@@H](C(=O)O)n1cc2c3c(c(-c4ccccc4)ccc3c1=O)C(=O)C(O)=C2 | inactive | inactive | inactive
O=C1OCc2cc(O)c(O)c3c(-c4ccccc4)ccc1c23 | – | Active | Active
O=C(O)CC(=O)OC[C@H]1O[C@@H](Oc2c(O)cc3c4c(ccc(-c5ccccc5)c24)C(=O)OC3)[C@H](O)[C@@H](O)[C@@H]1O | – | Active | Active
